Experimental data: ChEMBL document CHEMBL1150387, “Development and experimental validation of a docking strategy for the generation of kinase-targeted libraries” (J Med Chem, 2008)

Experiments:
[1] = target: Receptor-type tyrosine-protein kinase FLT3 (Homo sapiens) (UniProt P36888); assay: Inhibition of FLT3 at 10 uM by HTRF assay relative to control
Summary of the method: (§1)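 HTRF kinase assay, one panel of kinases. Inhibitor stock 50 µM in 100% DMSO; tested at 10 µM. ATP and substrate at final levels near Km. Final buffer: 50 mM Hepes/NaOH pH 7.4, 40 µM Na3VO4, 0.005% Tween-20, 1 mM DTT, MnCl2 or MgCl2 at kinase-dependent levels. Started by adding ATP/substrate. Reaction run at room temperature, time varied by kinase. Detection mix in 50 mM Hepes pH 7.4, 0.1% BSA, 150 mM KF, incubated ≥1 h at room temperature. Activity expressed as % of uninhibited control; n=2.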

[2] = target: T1, Mitogen-activated protein kinase 12 (Homo sapiens) (UniProt P53778); assay: Inhibition of p38-gamma at 10 uM by HTRF assay relative to control; summary of the method: as §1
T1 sequence (whole entry): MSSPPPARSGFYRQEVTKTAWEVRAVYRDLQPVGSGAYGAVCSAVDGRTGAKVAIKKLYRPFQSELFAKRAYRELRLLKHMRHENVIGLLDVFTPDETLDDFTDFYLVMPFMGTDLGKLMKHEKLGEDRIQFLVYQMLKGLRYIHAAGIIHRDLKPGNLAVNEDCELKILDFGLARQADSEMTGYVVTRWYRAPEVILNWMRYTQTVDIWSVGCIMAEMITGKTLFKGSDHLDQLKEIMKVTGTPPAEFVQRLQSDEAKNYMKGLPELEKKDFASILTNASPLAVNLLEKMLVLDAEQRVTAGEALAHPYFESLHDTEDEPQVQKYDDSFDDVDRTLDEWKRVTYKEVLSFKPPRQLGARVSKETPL

[3] = target: Cyclin-dependent kinase 2 (Homo sapiens) (UniProt P24941); assay: Inhibition of CDK2 at 10 uM by HTRF assay relative to control; summary of the method: as §1
[4] = target: T2, Serine/threonine-protein kinase Chk1 (Homo sapiens) (UniProt O14757); assay: Inhibition of CHK1 at 10 uM by HTRF assay relative to control; summary of the method: as §1
T2 sequence (whole entry): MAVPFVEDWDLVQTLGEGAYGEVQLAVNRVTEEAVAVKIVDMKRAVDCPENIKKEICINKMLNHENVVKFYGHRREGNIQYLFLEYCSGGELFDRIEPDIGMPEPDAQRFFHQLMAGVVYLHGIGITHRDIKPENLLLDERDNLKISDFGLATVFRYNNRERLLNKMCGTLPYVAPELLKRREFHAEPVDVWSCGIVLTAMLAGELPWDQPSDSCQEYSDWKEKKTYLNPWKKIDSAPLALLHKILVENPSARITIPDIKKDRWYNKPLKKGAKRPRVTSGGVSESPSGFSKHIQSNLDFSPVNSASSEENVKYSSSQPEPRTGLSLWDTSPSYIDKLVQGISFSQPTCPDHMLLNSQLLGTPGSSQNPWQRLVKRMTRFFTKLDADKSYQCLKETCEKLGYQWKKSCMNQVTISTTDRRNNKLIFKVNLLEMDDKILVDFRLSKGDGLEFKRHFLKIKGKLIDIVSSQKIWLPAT

[5] = target: Calcium/calmodulin-dependent protein kinase type II subunit alpha (Homo sapiens) (UniProt Q9UQM7); assay: Inhibition of CaMK2alpha at 10 uM by HTRF assay relative to control; summary of the method: as §1
[6] = Inhibition of AMPKalpha at 10 uM by HTRF assay relative to control; summary of the method: as §1
[7] = target: Protein kinase C gamma type (Homo sapiens) (UniProt P05129); assay: Inhibition of PKCgamma at 10 uM by HTRF assay relative to control; summary of the method: as §1
[8] = target: Protein kinase C alpha type (Homo sapiens) (UniProt P17252); assay: Inhibition of PKCalpha at 10 uM by HTRF assay relative to control; summary of the method: as §1
[9] = Inhibition of PKA at 10 uM by HTRF assay relative to control; summary of the method: as §1
[10] = target: Proto-oncogene tyrosine-protein kinase Src (Homo sapiens) (UniProt P12931); assay: Inhibition of Src at 10 uM by HTRF assay relative to control; summary of the method: as §1
[11] = target: Tyrosine-protein kinase Fes/Fps (Homo sapiens) (UniProt P07332); assay: Inhibition of FES at 10 uM by HTRF assay relative to control; summary of the method: as §1
[12] = target: Focal adhesion kinase 1 (Homo sapiens) (UniProt Q05397); assay: Inhibition of FAK at 10 uM by HTRF assay relative to control; summary of the method: as §1
[13] = target: Platelet-derived growth factor receptor beta (Homo sapiens) (UniProt P09619); assay: Inhibition of PDGFRbeta at 10 uM by HTRF assay relative to control; summary of the method: as §1

Chain of Proto-oncogene tyrosine-protein kinase Src (Homo sapiens) (P12931 2-536 limits assumed): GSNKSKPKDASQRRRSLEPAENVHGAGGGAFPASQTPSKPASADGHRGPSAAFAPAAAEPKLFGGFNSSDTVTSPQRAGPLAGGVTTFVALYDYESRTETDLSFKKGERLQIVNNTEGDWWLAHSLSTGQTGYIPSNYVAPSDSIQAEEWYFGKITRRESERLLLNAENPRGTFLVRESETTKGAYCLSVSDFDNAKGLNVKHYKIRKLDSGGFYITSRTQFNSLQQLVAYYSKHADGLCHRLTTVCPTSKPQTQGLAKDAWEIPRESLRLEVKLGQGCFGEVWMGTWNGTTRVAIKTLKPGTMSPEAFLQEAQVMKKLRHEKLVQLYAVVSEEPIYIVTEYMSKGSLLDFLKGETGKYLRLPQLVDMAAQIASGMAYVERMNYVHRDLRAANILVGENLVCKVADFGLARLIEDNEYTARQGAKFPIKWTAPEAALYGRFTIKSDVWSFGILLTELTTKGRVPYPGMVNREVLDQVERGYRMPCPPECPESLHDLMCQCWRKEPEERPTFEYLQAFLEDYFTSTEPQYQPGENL
Chain of Receptor-type tyrosine-protein kinase FLT3 (Homo sapiens) (P36888 whole entry): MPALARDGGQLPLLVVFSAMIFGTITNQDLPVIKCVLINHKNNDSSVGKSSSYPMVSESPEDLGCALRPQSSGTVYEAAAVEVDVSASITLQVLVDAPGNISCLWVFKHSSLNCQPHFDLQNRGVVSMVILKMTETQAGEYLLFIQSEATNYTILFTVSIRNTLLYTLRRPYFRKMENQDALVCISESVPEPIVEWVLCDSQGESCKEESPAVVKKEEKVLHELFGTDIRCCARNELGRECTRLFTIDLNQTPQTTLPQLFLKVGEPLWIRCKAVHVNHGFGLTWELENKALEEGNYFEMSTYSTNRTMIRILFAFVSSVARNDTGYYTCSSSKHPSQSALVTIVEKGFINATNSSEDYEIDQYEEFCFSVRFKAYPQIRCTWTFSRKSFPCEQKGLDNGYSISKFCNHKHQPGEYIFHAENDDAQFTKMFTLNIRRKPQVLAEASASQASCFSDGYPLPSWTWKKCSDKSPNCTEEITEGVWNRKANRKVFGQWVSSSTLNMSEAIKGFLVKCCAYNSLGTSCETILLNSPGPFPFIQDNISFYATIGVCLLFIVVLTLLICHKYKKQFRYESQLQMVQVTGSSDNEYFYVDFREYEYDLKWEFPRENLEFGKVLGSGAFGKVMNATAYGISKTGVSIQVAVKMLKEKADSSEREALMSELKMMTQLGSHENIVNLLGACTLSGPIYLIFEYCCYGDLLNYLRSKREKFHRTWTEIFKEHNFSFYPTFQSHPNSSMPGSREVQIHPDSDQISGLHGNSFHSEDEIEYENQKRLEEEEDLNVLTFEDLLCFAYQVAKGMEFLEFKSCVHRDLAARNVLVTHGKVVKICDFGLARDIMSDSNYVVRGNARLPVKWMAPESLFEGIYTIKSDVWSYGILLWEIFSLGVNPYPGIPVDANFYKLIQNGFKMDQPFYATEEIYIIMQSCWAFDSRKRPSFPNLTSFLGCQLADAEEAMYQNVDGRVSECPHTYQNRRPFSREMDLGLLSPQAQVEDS
Chain of Calcium/calmodulin-dependent protein kinase type II subunit alpha (Homo sapiens) (Q9UQM7 whole entry): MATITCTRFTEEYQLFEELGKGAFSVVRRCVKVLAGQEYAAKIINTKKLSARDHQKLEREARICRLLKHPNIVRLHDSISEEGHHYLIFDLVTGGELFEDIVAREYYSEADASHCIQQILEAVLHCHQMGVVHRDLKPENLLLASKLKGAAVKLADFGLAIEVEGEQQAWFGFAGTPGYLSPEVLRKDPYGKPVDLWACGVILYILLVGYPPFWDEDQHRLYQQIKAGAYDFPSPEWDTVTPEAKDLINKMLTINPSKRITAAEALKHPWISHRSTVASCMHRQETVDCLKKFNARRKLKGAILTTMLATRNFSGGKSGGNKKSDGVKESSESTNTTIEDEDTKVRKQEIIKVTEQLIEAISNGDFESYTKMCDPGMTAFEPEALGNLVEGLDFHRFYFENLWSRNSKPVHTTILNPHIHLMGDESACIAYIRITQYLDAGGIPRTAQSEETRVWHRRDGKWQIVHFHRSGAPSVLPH
Chain of Focal adhesion kinase 1 (Homo sapiens) (Q05397 2-1052 limits assumed): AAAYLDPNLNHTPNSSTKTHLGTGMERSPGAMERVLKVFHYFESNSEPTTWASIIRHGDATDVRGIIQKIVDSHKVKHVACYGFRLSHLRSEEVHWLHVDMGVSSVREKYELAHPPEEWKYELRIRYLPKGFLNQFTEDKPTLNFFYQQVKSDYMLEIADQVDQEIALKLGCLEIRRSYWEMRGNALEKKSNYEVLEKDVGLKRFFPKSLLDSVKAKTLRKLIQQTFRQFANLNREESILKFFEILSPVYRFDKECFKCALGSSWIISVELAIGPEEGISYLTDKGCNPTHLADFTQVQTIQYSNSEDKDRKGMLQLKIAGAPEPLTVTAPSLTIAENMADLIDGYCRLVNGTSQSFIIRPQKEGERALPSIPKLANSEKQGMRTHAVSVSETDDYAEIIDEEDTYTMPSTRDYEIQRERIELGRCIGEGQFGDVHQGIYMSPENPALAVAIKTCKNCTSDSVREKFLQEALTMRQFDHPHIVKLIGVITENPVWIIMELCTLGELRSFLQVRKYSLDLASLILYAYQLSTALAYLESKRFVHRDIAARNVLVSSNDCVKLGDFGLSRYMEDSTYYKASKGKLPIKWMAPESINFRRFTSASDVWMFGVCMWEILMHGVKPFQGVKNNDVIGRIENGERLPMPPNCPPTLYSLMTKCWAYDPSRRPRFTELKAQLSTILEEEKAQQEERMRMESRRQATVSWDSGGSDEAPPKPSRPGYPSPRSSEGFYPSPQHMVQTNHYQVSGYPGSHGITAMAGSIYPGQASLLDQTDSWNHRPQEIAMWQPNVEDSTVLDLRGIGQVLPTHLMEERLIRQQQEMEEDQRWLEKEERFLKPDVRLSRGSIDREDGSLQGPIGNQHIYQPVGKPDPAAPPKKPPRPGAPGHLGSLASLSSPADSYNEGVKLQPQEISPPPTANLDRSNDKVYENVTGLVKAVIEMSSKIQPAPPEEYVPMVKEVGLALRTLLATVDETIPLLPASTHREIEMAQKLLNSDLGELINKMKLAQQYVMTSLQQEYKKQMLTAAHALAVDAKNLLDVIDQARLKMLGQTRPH

inhibition [1] [%]	inhibition [2] [%]	inhibition [3] [%]	inhibition [4] [%]	inhibition [5] [%]	inhibition [6] [%]	inhibition [7] [%]	inhibition [8] [%]	inhibition [9] [%]	inhibition [10] [%]	inhibition [11] [%]	inhibition [12] [%]	inhibition [13] [%]	SMILES
35	0	15	4	0	11	0	2	0	30	17	12	26	O=C(NCc1ccncc1)c1cccc(Nc2cc(Nc3cccc(Br)c3)ncn2)c1
0	0	3	2	0	9	5	0	0	2	4	3	0	COc1cccc(Nc2cc(N3CCC[C@H]3C(=O)NCCc3ccc(O)cc3)nc(N)n2)c1
0	0	6	1	0	0	4	0	0	0	0	6	0	COC(=O)C(CO)NC(=O)[C@@H]1CCCN1c1nccc(Oc2cccc(C)c2)n1 (stereo partly specified)
0	0	5	4	0	7	5	0	0	4	2	0	6	O=C(C1CCN(c2nccc(Nc3ccccc3)n2)CC1)N1CC[C@@H](O)C1
0	0	10	4	0	9	0	0	0	5	16	4	4	CC(=O)CCCCC(=O)N1CCN(c2nccc(Oc3cccc(C)c3)n2)CC1
1	17	2	5	0	8	0	2	13	10	18	10	7	COc1cccc(Nc2cc(Nc3cccc(C(=O)NCCCn4ccnc4)c3)nc(N)n2)c1
0	0	8	0	0	0	6	0	0	0	5	0	11	Cc1cccc(Oc2ccnc(N3CCC[C@H]3C(=O)NCc3cccnc3)n2)c1
0	2	24	3	0	19	2	0	0	0	3	7	10	Cc1cccc(Nc2ncnc3c2CN(C(=O)c2ccc(N(C)C)c4ccccc24)CC3)c1
98	0	8	0	0	8	16	0	0	71	45	78	89	O=C(NCCc1ccc(O)cc1)c1cccc(Nc2nccc(Nc3ccc4ncsc4c3)n2)c1
0	2	16	5	0	16	2	8	0	0	6	1	5	Clc1ccc2sc(CN3CCN(c4ncnc5c4CN(Cc4ccccc4)CC5)CC3)cc2c1
0	4	0	1	0	15	0	0	0	0	8	0	8	COC[C@@H]1CCCN1C(=O)[C@@H]1CCCN1c1nccc(Nc2ccccc2)n1

The next lines start with the compound.

SMILES	inhibition [1] [%]	inhibition [2] [%]	inhibition [3] [%]	inhibition [4] [%]	inhibition [5] [%]	inhibition [6] [%]	inhibition [7] [%]	inhibition [8] [%]	inhibition [9] [%]	inhibition [10] [%]	inhibition [11] [%]	inhibition [12] [%]	inhibition [13] [%]
Cc1cccc(Nc2cc(Nc3cccc(C(=O)N(CC(C)O)CC(C)O)c3)ncn2)c1 (stereo unspecified)	27	0	3	3	0	6	1	1	0	26	20	20	32
Cc1cccc(Oc2ccnc(N3CCN(C(=O)c4c(C)noc4C)CC3)n2)c1	0	7	2	3	0	6	3	0	2	0	7	0	5
Cc1cccc(CN2CCN(c3cc(N(C)c4cccc(C)c4)ncn3)CC2)c1	0	2	0	0	0	4	2	3	0	8	4	4	6
Cc1cccc(Nc2nccc(Nc3cccc(C(=O)N(C)CCc4ccccn4)c3)n2)c1	86	2	28	5	0	17	14	0	0	64	75	99	93
CN(C)CC(C)(C)CNC(=O)c1cccc(Nc2nccc(Nc3ccc4ncsc4c3)n2)c1	99	9	24	7	34	72	79	0	12	99	97	97	99
O=C(CN1CCN(c2ncnc3c2CN(Cc2ccccc2)CC3)CC1)Nc1cc(F)ccc1F	0	0	9	0	0	0	0	4	0	1	11	0	5
Nc1nc(Nc2ccc3ncsc3c2)cc(N2CCC[C@H]2C(=O)NCCc2cccc(I)c2)n1	11	2	5	3	0	6	0	0	1	0	8	4	14
Cc1cccc(N(C)c2cc(Nc3ccc(CC(=O)Nc4ccc5ncsc5c4)cc3)ncn2)c1	67	0	4	1	0	0	5	0	0	6	24	15	48
CC(=O)N1CCN(C(=O)c2cccc(Nc3cc(N(C)c4cccc(C)c4)ncn3)c2)CC1	29	3	9	2	0	0	5	6	0	17	18	17	42
Cc1cccc(N(C)c2cc(N3CCN(CC(=O)Nc4nc(-c5ccccc5)cs4)CC3)ncn2)c1	0	3	2	1	0	14	0	3	0	0	0	5	7
Cc1cccc(N(C)c2cc(N3CCN(C(=O)Cc4c[nH]c5ccccc45)CC3)ncn2)c1	0	3	10	4	0	3	2	0	0	0	24	5	1
